For one test, the system named is MDA-MB-231. Nature of the test: Antiproliferative activity against human MDA-MB-231 cells assessed as reduction in cell viability incubated for 72 hrs by MTT assay. Format: functional, cell-based. As to conditions: MDA-MB-231, 72 h. The gist of the method:
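MTT viability assay after 72 h of drug exposure. Cells seeded at 5000 per well in 10% FBS and left overnight, then treated in 5% FBS. MTT added for 1 h, dye dissolved in DMSO, absorbance read at 570 nm. Viability given relative to vehicle-treated cells.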

The target in test [1] is Epidermal growth factor receptor (Homo sapiens) (UniProt P00533). In words: Induction of EGFR degradation in human MDA-MB-231 cells assessed as reduction in EGFR expression incubated for 48 hrs by immunoblot analysis. Format: cell-based. In a few lines:
(§1)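 After 48 h treatment, cells were scraped and lysed in 1% SDS, 50 mM Tris-HCl pH 8.0, 10 mM EDTA with protease and phosphatase inhibitors. Lysates sonicated, protein measured by BCA, equal amounts run on SDS-PAGE and blotted to nitrocellulose. Primary antibodies (EGFR, c-Met, S473-Akt, Akt, GAPDH) used at 1:1000 overnight at 4 °C, HRP secondaries at 1:5000, ECL detection.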
On the technique in general: In western blotting, separated proteins are transferred to a membrane and probed.

For test [2], the target named is Hepatocyte growth factor receptor (Homo sapiens) (UniProt P08581). In words: Induction of c-MET degradation in human MDA-MB-231 cells assessed as reduction in c-Met expression incubated for 48 hrs by immunoblot analysis. In kind it is cell-based. In a few lines:
as §1

For another test, the system named is PC-9. In words: Antiproliferative activity against human PC9 cells harbouring EGFR delE746-A750 mutant assessed as reduction in cell viability incubated for 72 hrs by MTT assay. As to conditions: PC-9, 72 h. Format: functional, cell-based.
In the next test the test system is NCI-H1975. Nature of the test: Antiproliferative activity against human NCI-H1975 cells harbouring EGFR L858R/T790M double mutant assessed as reduction in cell viability incubated for 72 hrs by MTT assay. In kind it is functional, cell-based. As to conditions: NCI-H1975, 72 h.
Test [3] in a line: Antiproliferative activity against human CL68 cells harbouring EGFR delE746-A750/T790M mutant assessed as reduction in cell viability incubated for 72 hrs by MTT assay. Format: functional, cell-based. A general note: Formazan colour is commonly taken as a measure of viable cells.
The test system of a further test is CL97. In words: Antiproliferative activity against human CL97 cells harbouring EGFR G719A/T790M mutant assessed as reduction in cell viability incubated for 72 hrs by MTT assay. In kind it is functional, cell-based. As to conditions: CL97, 72 h.
In a further test the test system is A549. Nature of the test: Antiproliferative activity against wild type human A549 cells assessed as reduction in cell viability incubated for 72 hrs by MTT assay. In kind it is functional, cell-based. As to conditions: A549, 72 h.

Calls of active or inactive are those of the source. The calls are words filed in the database; no cut-off is given here.

Sequence of Hepatocyte growth factor receptor (Homo sapiens) (P08581 whole entry): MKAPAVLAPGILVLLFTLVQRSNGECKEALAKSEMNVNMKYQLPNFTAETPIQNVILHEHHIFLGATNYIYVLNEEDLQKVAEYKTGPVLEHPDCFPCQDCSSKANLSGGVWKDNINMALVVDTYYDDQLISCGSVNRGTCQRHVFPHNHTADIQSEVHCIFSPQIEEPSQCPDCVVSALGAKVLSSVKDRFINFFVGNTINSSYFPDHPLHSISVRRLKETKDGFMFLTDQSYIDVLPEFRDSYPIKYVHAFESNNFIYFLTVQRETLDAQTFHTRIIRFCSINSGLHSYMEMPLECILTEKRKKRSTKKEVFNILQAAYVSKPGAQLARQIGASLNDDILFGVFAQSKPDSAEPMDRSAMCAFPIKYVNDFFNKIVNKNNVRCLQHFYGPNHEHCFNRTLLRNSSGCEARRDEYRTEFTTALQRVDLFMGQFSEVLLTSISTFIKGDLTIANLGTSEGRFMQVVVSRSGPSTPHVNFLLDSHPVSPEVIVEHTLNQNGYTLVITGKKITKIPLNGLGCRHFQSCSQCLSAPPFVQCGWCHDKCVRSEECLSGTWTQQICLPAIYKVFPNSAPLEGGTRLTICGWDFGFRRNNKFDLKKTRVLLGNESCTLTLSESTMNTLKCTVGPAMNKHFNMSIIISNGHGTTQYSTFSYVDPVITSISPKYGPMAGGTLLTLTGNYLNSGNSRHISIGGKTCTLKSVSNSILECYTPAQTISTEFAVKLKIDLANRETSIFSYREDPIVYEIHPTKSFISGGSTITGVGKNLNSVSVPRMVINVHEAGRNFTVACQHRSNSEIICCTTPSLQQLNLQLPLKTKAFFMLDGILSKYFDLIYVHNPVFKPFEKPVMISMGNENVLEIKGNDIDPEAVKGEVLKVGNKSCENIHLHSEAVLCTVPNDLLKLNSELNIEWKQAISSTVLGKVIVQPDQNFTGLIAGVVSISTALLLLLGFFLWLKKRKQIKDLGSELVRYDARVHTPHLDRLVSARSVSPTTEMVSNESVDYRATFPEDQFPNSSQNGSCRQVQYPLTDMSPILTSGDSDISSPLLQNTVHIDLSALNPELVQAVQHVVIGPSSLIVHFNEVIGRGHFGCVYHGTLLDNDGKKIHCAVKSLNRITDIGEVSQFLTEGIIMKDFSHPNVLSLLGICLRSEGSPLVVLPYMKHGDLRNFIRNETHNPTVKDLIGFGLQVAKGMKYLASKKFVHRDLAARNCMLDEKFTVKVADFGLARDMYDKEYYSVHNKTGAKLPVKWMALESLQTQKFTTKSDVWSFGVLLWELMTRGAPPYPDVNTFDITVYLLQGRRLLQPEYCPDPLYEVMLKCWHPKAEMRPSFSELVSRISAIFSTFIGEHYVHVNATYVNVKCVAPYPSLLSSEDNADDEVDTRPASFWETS
Sequence of Epidermal growth factor receptor (Homo sapiens) (P00533 whole entry): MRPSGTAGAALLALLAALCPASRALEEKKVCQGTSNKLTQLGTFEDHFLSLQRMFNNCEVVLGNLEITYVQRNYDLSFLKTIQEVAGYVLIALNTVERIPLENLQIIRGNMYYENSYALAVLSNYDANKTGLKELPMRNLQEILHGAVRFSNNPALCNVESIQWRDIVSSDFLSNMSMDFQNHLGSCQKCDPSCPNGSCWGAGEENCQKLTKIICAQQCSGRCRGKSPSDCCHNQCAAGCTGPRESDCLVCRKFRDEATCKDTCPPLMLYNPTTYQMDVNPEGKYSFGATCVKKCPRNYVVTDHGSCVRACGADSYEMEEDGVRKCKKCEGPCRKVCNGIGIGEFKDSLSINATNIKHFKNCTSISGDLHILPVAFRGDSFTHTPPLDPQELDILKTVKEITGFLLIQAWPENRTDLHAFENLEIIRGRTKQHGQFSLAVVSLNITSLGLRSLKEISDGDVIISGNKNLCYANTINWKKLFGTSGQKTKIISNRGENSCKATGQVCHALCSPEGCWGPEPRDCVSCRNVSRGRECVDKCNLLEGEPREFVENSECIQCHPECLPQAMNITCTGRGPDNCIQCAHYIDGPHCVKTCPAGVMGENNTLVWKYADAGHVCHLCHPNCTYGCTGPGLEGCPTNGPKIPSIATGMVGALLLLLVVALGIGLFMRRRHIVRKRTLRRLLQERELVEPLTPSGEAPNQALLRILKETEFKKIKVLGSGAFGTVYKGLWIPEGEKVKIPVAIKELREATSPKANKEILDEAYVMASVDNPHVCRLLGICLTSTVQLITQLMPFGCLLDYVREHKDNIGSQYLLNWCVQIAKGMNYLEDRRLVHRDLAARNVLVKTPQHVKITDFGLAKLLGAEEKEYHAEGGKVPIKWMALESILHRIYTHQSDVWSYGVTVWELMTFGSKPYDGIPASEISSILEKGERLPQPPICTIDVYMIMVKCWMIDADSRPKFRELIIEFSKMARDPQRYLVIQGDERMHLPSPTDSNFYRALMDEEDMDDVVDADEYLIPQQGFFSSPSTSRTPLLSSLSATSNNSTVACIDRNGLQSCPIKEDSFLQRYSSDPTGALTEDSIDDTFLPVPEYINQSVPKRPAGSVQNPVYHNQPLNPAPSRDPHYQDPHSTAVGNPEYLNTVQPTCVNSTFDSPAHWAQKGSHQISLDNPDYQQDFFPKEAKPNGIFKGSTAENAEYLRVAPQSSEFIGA

Take `O=C(Nc1ccc(-c2noc(-c3cccc(NS(=O)(=O)c4ccccc4)c3)n2)c(Cl)c1)c1cccnc1`: the half-maximal inhibitory concentration (IC50) (in general, the concentration that inhibits the measured activity by half) with MDA-MB-231 was greater than 10 µM.

Consider `COc1ccc(NC(=O)Nc2cccc(-c3nc(-c4ccc(NC(=O)c5cccnc5)cc4Cl)no3)c2)cc1C(F)(F)F`, for which the IC50 in the test with MDA-MB-231 turned out to be 1.7 µM. Further, in test [1], the result was inactive. Also, the result in test [2] was Active. Regarding `COc1cc(NC(=O)c2cccnc2)ccc1-c1noc(-c2cccc(NS(=O)(=O)c3ccc(NC(C)=O)cc3)c2)n1`, the IC50 with MDA-MB-231 is greater than 10 µM. As to `CS(=O)(=O)Nc1ccc(NC(=O)Nc2cccc(-c3nc(-c4ccc(NC(=O)c5cccnc5)cc4Cl)no3)c2)cc1Cl`, the IC50 in the test on MDA-MB-231 was determined as 0.6 µM. In test [1], the outcome was inactive. In test [2], the outcome was Active. For `CNC(=O)Nc1ccc(S(=O)(=O)Nc2cccc(-c3nc(-c4ccc(NC(=O)c5cccnc5)cc4Cl)no3)c2)cc1`, the IC50 in the test on MDA-MB-231 is 1.3 µM. As to `O=C(Nc1cccc(-c2nc(-c3ccc(NC(=O)c4cccnc4)cc3Cl)no2)c1)Nc1cc(C(F)(F)F)cc(C(F)(F)F)c1`, the IC50 in the test with MDA-MB-231 came out at 1.9 µM.

Regarding `CC(=O)Nc1ccc(NC(=O)Nc2cccc(-c3nc(-c4ccc(NC(=O)c5cccnc5)cc4Cl)no3)c2)cc1Cl`, the IC50 in the test with MDA-MB-231 was greater than 10 µM. The same measure, in the same setting: in the case of `CCN(CC)C(=O)Nc1ccc(S(=O)(=O)Nc2cccc(-c3nc(-c4ccc(NC(=O)c5cccnc5)cc4Cl)no3)c2)cc1` it was 8.7 µM. Consider `CS(=O)(=O)Nc1ccc(NC(=O)Nc2cccc(-c3nc(-c4ccc(NC(=O)c5cccnc5)cc4Cl)no3)c2)cc1C(F)(F)F`, for which, in the test on MDA-MB-231, the 50% inhibitory concentration (IC50) is 0.7 µM. Same read-out and setting: in the case of `CS(=O)(=O)Nc1ccc(NC(=O)Nc2cccc(-c3nc(-c4ccc(NC(=O)c5cccnc5)cc4Cl)no3)c2)cc1Br` it was 0.7 µM. Regarding `C#Cc1cccc(Nc2ncnc3cc(OCCOC)c(OCCOC)cc23)c1` [ERLOTINIB], the IC50 in the test with PC-9 is 0.1 µM; with NCI-H1975, 10 µM; in test [3], 5 µM; with CL97, greater than 20 µM. `COc1cccc(S(=O)(=O)Nc2cccc(-c3nc(-c4ccc(NC(=O)c5cccnc5)cc4Cl)no3)c2)c1`: the IC50 in the test with MDA-MB-231 is greater than 10 µM. As for `NC(=O)Nc1ccc(S(=O)(=O)Nc2cccc(-c3nc(-c4ccc(NC(=O)c5cccnc5)cc4Cl)no3)c2)cc1`, in the test with MDA-MB-231, the IC50 stood at 2.8 µM. Same read-out and setting: then `NS(=O)(=O)c1ccc(NC(=O)Nc2cccc(-c3nc(-c4ccc(NC(=O)c5cccnc5)cc4Cl)no3)c2)cc1`, with greater than 10 µM; and `CC(=O)Nc1ccc(NC(=O)Nc2cccc(-c3nc(-c4ccc(NC(=O)c5cccnc5)cc4Cl)no3)c2)cc1`, with greater than 10 µM; and `Cc1ccc(S(=O)(=O)Nc2cccc(-c3nc(-c4ccc(NC(=O)c5cccnc5)cc4Cl)no3)c2)cc1`, with greater than 10 µM. The same measure, in the same setting: in the case of `O=C(Nc1ccccc1)Nc1cccc(-c2nc(-c3ccc(NC(=O)c4cccnc4)cc3Cl)no2)c1` it was greater than 10 µM. As for `O=C(Nc1ccc(-c2noc(-c3cccc(NS(=O)(=O)c4ccc(NC(=O)N5CCCC5)cc4)c3)n2)c(Cl)c1)c1cccnc1`, the IC50 with MDA-MB-231 turned out to be 5.8 µM. The same measure, in the same setting: in the case of `O=C(Nc1ccc(-c2noc(-c3cccc(NS(=O)(=O)c4cccc(Cl)c4)c3)n2)c(Cl)c1)c1cccnc1` it was greater than 10 µM. On to `CN(C)C/C=C/C(=O)Nc1cc2c(Nc3ccc(F)c(Cl)c3)ncnc2cc1O[C@H]1CCOC1` [AFATINIB], for which the IC50 with A549 was 5 to 10 µM; in the test on PC-9, less than 0.01 µM; in the test on NCI-H1975, 1 µM; in test [3] it was 0.1 µM; with CL97, 0.1 µM. Turning to `CC(=O)Nc1ccc(S(=O)(=O)Nc2cccc(-c3nc(-c4ccc(NC(=O)c5cccnc5)cc4Cl)no3)c2)cc1C`, in the test on MDA-MB-231, the IC50 is greater than 10 µM. The same measure, in the same setting: in the case of `C#Cc1cccc(NC(=O)Nc2cccc(-c3nc(-c4ccc(NC(=O)c5cccnc5)cc4Cl)no3)c2)c1` it was greater than 10 µM. Take `O=C(Nc1cccc(-c2nc(-c3ccc(NC(=O)c4cccnc4)cc3Cl)no2)c1)Nc1cccc(C(F)(F)F)c1`: the IC50 in the test on MDA-MB-231 stood at 1.9 µM. For the same molecule, the outcome in test [1] was inactive. Moreover, the result in test [2] was Active.

For `CC(=O)Nc1ccc(S(=O)(=O)Nc2cccc(-c3nc(-c4ccc(NC(=O)c5cccnc5)c(Cl)c4)no3)c2)cc1`, in the test on MDA-MB-231, the IC50 was 4.5 µM.

With `O=C(Nc1ccc(-c2noc(-c3cccc(NS(=O)(=O)c4ccc(NC(=O)N5CCOCC5)cc4)c3)n2)c(Cl)c1)c1cccnc1`, in the test with MDA-MB-231, the half-maximal inhibitory concentration (IC50) was greater than 10 µM.

Regarding `O=C(Nc1ccc(-c2noc(-c3cccc(NS(=O)(=O)c4ccc(C(F)(F)F)cc4)c3)n2)c(Cl)c1)c1cccnc1`, the IC50 with MDA-MB-231 was greater than 10 µM.

As to `CC(=O)Nc1ccc(S(=O)(=O)Nc2cccc(-c3nc(-c4ccc(NC(=O)c5cccnc5)cc4Cl)no3)c2)cc1`, the IC50 in the test on MDA-MB-231 turned out to be 2.5 µM. The same measure, in the same setting: in the case of `CCNC(=O)Nc1ccc(S(=O)(=O)Nc2cccc(-c3nc(-c4ccc(NC(=O)c5cccnc5)cc4Cl)no3)c2)cc1` it was 3.1 µM; in that of `CC(=O)Nc1ccc(S(=O)(=O)Nc2cccc(-c3nc(-c4ccc(NC(=O)c5cccnc5)cc4)no3)c2)cc1`, 5.2 µM; in that of `CC(=O)Nc1ccc(S(=O)(=O)Nc2cccc(-c3nc(-c4ccc(NC(=O)c5cccnc5)cc4Cl)no3)c2)cc1Cl`, greater than 10 µM. Still for that read-out and setting: then `NC(=O)Nc1ccc(NC(=O)Nc2cccc(-c3nc(-c4ccc(NC(=O)c5cccnc5)cc4Cl)no3)c2)cc1C(F)(F)F`, with 3.4 µM; and `COc1cc(-c2noc(-c3cccc(NS(=O)(=O)c4ccc(NC(C)=O)cc4)c3)n2)ccc1NC(=O)c1cccnc1`, with greater than 10 µM; and `CC(=O)Nc1ccc(S(=O)(=O)Nc2cccc(-c3nc(-c4ccc(NC(=O)c5cccnc5)cc4C(F)(F)F)no3)c2)cc1`, with greater than 10 µM. On to `COc1cccc(NC(=O)Nc2cccc(-c3nc(-c4ccc(NC(=O)c5cccnc5)cc4Cl)no3)c2)c1`, for which the IC50 with MDA-MB-231 came out at 6.7 µM. Still for that read-out and setting: in the case of `O=C(Nc1ccc(S(=O)(=O)Nc2cccc(-c3nc(-c4ccc(NC(=O)c5cccnc5)cc4Cl)no3)c2)cc1)NC1CCCC1` it was greater than 10 µM; in that of `CC(=O)Nc1ccc(NC(=O)Nc2cccc(-c3nc(-c4ccc(NC(=O)c5cccnc5)cc4Cl)no3)c2)cc1Br`, 1 µM. In the case of `C=CC(=O)Nc1cc(Nc2nccc(-c3cn(C)c4ccccc34)n2)c(OC)cc1N(C)CCN(C)C` [OSIMERTINIB], the IC50 in the test with A549 was 5 µM; in the test on PC-9 it was less than 0.01 µM; in the test on NCI-H1975, […]; in test [3] it was 0.01 µM; with CL97 it was 0.1 µM. Regarding `NS(=O)(=O)c1ccc(S(=O)(=O)Nc2cccc(-c3nc(-c4ccc(NC(=O)c5cccnc5)cc4Cl)no3)c2)cc1`, the IC50 in the test with MDA-MB-231 is greater than 10 µM. Turning to `C#Cc1ccc(NC(=O)Nc2cccc(-c3nc(-c4ccc(NC(=O)c5cccnc5)cc4Cl)no3)c2)cc1`, the IC50 with MDA-MB-231 was greater than 10 µM. Same read-out and setting: in the case of `O=C(Nc1cccc(-c2nc(-c3ccc(NC(=O)c4cccnc4)cc3Cl)no2)c1)Nc1ccc(NC(=O)c2cccs2)c(C(F)(F)F)c1` it was 2.9 µM; in that of `O=C(Nc1cccc(-c2nc(-c3ccc(NC(=O)c4cccnc4)cc3Cl)no2)c1)Nc1ccc(Cl)c(C(F)(F)F)c1`, 1.9 µM. With `O=C(Nc1ccc(NS(=O)(=O)C2CC2)cc1)Nc1cccc(-c2nc(-c3ccc(NC(=O)c4cccnc4)cc3Cl)no2)c1`, the IC50 with MDA-MB-231 amounted to 0.3 µM. For the same molecule, the outcome in test [1] and in test [2] was Active. As to `O=C(Nc1ccc(Cl)cc1)Nc1cccc(-c2nc(-c3ccc(NC(=O)c4cccnc4)cc3Cl)no2)c1`, the half-inhibitory concentration (IC50) with MDA-MB-231 was greater than 10 µM.

Regarding `O=C(Nc1cccc(-c2nc(-c3ccc(NC(=O)c4cccnc4)cc3Cl)no2)c1)Nc1ccc(NC(=O)C2CCCC2)c(C(F)(F)F)c1`, in the test on MDA-MB-231, the IC50 is 0.3 µM. Besides, the outcome in test [1] and in test [2] was Active. Regarding `Cc1ccc(NC(=O)Nc2cccc(-c3nc(-c4ccc(NC(=O)c5cccnc5)cc4Cl)no3)c2)cc1`, the IC50 in the test on MDA-MB-231 worked out at 3.5 µM. Turning to `O=C(Nc1cccc(-c2nc(-c3ccc(NC(=O)c4cccnc4)cc3Cl)no2)c1)c1ccccc1`, the IC50 in the test on MDA-MB-231 was found to be 12.8 µM. On the same count and under the same terms, then `CS(=O)(=O)Nc1cccc(NC(=O)Nc2cccc(-c3nc(-c4ccc(NC(=O)c5cccnc5)cc4Cl)no3)c2)c1`, with greater than 10 µM; and `NS(=O)(=O)Nc1ccc(NC(=O)Nc2cccc(-c3nc(-c4ccc(NC(=O)c5cccnc5)cc4Cl)no3)c2)cc1`, with 8.9 µM. On the same count and under the same terms, in the case of `COc1ccc(NC(=O)Nc2cccc(-c3nc(-c4ccc(NC(=O)c5cccnc5)cc4Cl)no3)c2)cc1` it was 3 µM.

Consider `CS(=O)(=O)Nc1ccc(NC(=O)Nc2cccc(-c3nc(-c4ccc(NC(=O)c5cccnc5)cc4Cl)no3)c2)cc1`, for which the IC50 in the test on MDA-MB-231 was 0.6 µM. Besides, in test [1], the outcome was inactive. In test [2], the outcome was Active. For the molecule `CC(=O)Nc1ccc(S(=O)(=O)Nc2cccc(-c3nc(-c4ccc(NC(=O)c5cccnc5)c(C(F)(F)F)c4)no3)c2)cc1`, the IC50 in the test on MDA-MB-231 is greater than 10 µM.

Take `O=C(Nc1ccc(-c2noc(-c3cccc(NS(=O)(=O)c4ccc(NC(=O)N5CCCCC5)cc4)c3)n2)c(Cl)c1)c1cccnc1`: the IC50 in the test with MDA-MB-231 was greater than 10 µM.

The values are drawn from ChEMBL document CHEMBL4359903, “1,2,4-Oxadiazole derivatives targeting EGFR and c-Met degradation in TKI resistant NSCLC” (Eur J Med Chem, 2019).
